A short description of series [1]: Prodrug activation in Escherichia coli CFT073 expressing beta lactamase CTX-M-1 assessed as bacterial CTX-M-1-mediated ciprofloxacin release by measuring growth inhibition incubated for 18 hrs in presence of human serum by broth microdilution method. As to conditions: bacteria; call rule not given here. The procedure, abridged:
(§1)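 MIC assay in E. coli CFT073 carrying pSU18 (empty pEMP or encoding CTX-M-1), run in the presence of human serum. The read-out is the minimal concentration inhibiting bacterial growth.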

Series [2] is described as follows: Prodrug activation in Escherichia coli CFT073 expressing KPC3 assessed as bacterial KPC3-mediated ciprofloxacin release by measuring growth inhibition incubated for 18 hr by broth microdilution method. To be noted: bacteria. The procedure, abridged:
(§2)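 MIC determination in E. coli CFT073, either wild type or carrying pSU18 (empty pEMP, or encoding CTX-M, NDM-1 or KPC). Dose–response growth curves were run, and each point is the mean ± SEM of n = 3. The MIC is the minimal concentration that inhibits bacterial growth.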
(Dilution methods test growth across graded concentrations, often in twofold steps.)

Series [3] has as its system Escherichia coli. In words: Growth inhibition of Escherichia coli CFT073 expressing pSU18 incubated for 18 hrs in presence of human serum. It is filed as organism-based. A digest of the protocol: as §1
The nature of series [4]: Ratio of prodrug activation in Escherichia coli CFT073 expressing beta lactamase CTX-M-1 assessed as bacterial CTX-M-1-mediated ciprofloxacin release by measuring bactericidal activity to bactericidal activity against Escherichia coli CFT073 expressing pSU18.
A further series has as its system Bacteria. Kind of series: Prodrug activation assessed as bacterial N-terminal His6-tagged CTX-M-15-mediated ciprofloxacin release by measuring inhibition of DNA gyrase activity 1 uM by SYBR Safe DNA gel staining-based agarose gel electrophoresis relative to control. A digest of the protocol: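 Cell-free assay using recombinant DNA gyrase with relaxed pBR322 plasmid DNA as substrate. Compounds were incubated with the gyrase and DNA in the absence or presence of purified recombinant β-lactamase CTX-M-15.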

Series [5] concerns Escherichia coli. In words: Growth inhibition of Escherichia coli CFT073 incubated for 18 hrs by broth microdilution method. It is filed as organism-based. To be noted: in vivo. A digest of the protocol:
as §2

A short description of series [6]: Prodrug activation in ciprofloxacin-resistant Escherichia coli isolate EC19 expressing bacterial beta lactamase CTX-M-15 assessed as bacterial CTX-M-15-mediated ciprofloxacin release by measuring growth inhibition incubated for 18 hrs by broth microdilution method.
Series [7] has as its system Enterococcus faecalis. In words: Effect on growth of Enterococcus faecalis ATCC 29212 incubated for 18 hrs by broth microdilution method. As to conditions: in vivo. In kind it is organism-based.
Series [8] in a line: Prodrug activation in Escherichia coli CFT073 expressing beta lactamase CTX-M-1 assessed as bacterial CTX-M-1-mediated ciprofloxacin release by measuring growth inhibition incubated for 18 hrs by broth microdilution method. To be noted: bacteria. A digest of the protocol:
as §2

The subject of series [9] is Escherichia coli. Kind of series: Growth inhibition of ciprofloxacin-susceptible Escherichia coli CFT073 harboring pSU18 incubated for 18 hrs by broth microdilution method. As to conditions: in vivo. It is filed as organism-based. A digest of the protocol:
as §2

Series [10] has as its system Escherichia coli. Kind of series: Bactericidal activity against Escherichia coli CFT073 expressing pSU18 assessed as reduction in colony forming units at 78 nM measured after 6 hrs. It is filed as ADME, organism-based. To be noted: in vivo, 0.078 µM. A digest of the protocol:
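Time-kill assay on uropathogenic E. coli CFT073 carrying pSU18, either empty (pEMP, β-lactamase coding sequence absent) or encoding CTX-M-1. Cells were left untreated or exposed to drug, and viability was followed over time by CFU counts, with a 6 h incubation read-out.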

A short description of series [11]: Prodrug activation in ciprofloxacin-resistant Escherichia coli isolate EC13 expressing bacterial beta lactamase CTX-M-15 assessed as bacterial CTX-M-15-mediated ciprofloxacin release by measuring growth inhibition incubated for 18 hrs by broth microdilution method.
A short description of series [12]: Prodrug activation in ciprofloxacin sensitive Escherichia coli isolate EC17 expressing bacterial beta lactamase CTX-M-15 assessed as bacterial CTX-M-15-mediated ciprofloxacin release by measuring growth inhibition incubated for 18 hrs by broth microdilution method.
Series [13] is described as follows: Prodrug activation in ciprofloxacin sensitive Escherichia coli isolate EC16 expressing bacterial beta lactamase CTX-M-15 assessed as bacterial CTX-M-15-mediated ciprofloxacin release by measuring growth inhibition incubated for 18 hrs by broth microdilution method.
Series [14] can be described thus: Prodrug activation in ciprofloxacin sensitive Escherichia coli isolate EC11 expressing bacterial beta lactamase CTX-M-15 assessed as bacterial CTX-M-15-mediated ciprofloxacin release by measuring growth inhibition incubated for 18 hrs by broth microdilution method.
Series [15] has as its system Enterococcus faecalis. Kind of series: Effect on growth of Enterococcus faecalis GW01 incubated for 18 hrs by broth microdilution method. In kind it is organism-based. As to conditions: in vivo.
The nature of series [16]: Prodrug activation in Escherichia coli CFT073 expressing NDM1 assessed as bacterial NDM1-mediated ciprofloxacin release by measuring growth inhibition incubated for 18 hr by broth microdilution method. To be noted: bacteria. The procedure, abridged: as §2
Series [17] in a line: Prodrug activation in ciprofloxacin-resistant Escherichia coli isolate EC12 expressing bacterial beta lactamase CTX-M-15 assessed as bacterial CTX-M-15-mediated ciprofloxacin release by measuring growth inhibition incubated for 18 hrs by broth microdilution method.

Converted amounts (≈) assume the structure as drawn.

As for `CC(=O)N[C@@H]1C(=O)N2C(C(=O)O)=C(COC(=O)c3cn(C4CC4)c4cc(N5CCNCC5)c(F)cc4c3=O)CS[C@H]12`, the “growth inhibition (GI)” value in [1] is “Active”; in series [6], “Not Active”; in series [11], “Not Active”; in series [12], “Active”; in [13], “Active”; in series [14] it was “Active”. Besides, in series [17], the “growth inhibition (GI)” value is listed as “Not Active”. Also, the MIC in [2] is 0.04 µg/mL (≈ 0.0683 µM); with Escherichia coli [5], 0.18 µg/mL (≈ 0.307 µM); in [8], 0.04 µg/mL (≈ 0.0683 µM); against Escherichia coli [9] it was 0.18 µg/mL (≈ 0.307 µM); in series [16], 0.04 µg/mL (≈ 0.0683 µM). In addition, the Activity result with Escherichia coli [3], with Enterococcus faecalis [7], in the series on Escherichia coli [10] and in the series with Enterococcus faecalis [15] was “Non-Toxic” in each case. For the same molecule, the Ratio in series [4] is on record as greater than 100. In the series on Bacteria, the inhibition is greater than 50%.

What is called inhibition is the percentage by which the read-out fell short of the control.

The values are drawn from ChEMBL document CHEMBL4334441, “Exploitation of Antibiotic Resistance as a Novel Drug Target: Development of a β-Lactamase-Activated Antibacterial Prodrug” (J Med Chem, 2019).
